From ChEMBL document CHEMBL5674889, “Enhanced JunD/RSK3 signalling due to loss of BRD4/FOXD3/miR-548d-3p axis determines BET inhibition resistance” (2020)
Activity calls are given as the source filed them.

Experiments:
BT-549 [1] = assay: Antiproliferative activity in human BT-549 cells assessed as cell viability at 1 uM by CCK-8 assay; assay type: functional, cell-based
MDA-MB-231 [2] = assay: Effect on human MDA-MB-231 cells assessed as JunD protein expression by Western blot analysis; assay type: functional, cell-based
BT-549 [3] = assay: Effect on human BT-549 cells assessed as JunD protein expression by Western blot analysis; assay type: functional, cell-based
BT-549 [4] = assay: Effect on human BT-549 cells assessed as RPS6KA2 protein expression by Western blot analysis; assay type: functional, cell-based
MDA-MB-231 [5] = assay: Effect on human MDA-MB-231 cells assessed as RPS6KA2 protein expression by Western blot analysis; assay type: functional, cell-based
MDA-MB-231 [6] = assay: Effect on human MDA-MB-231 cells assessed as suppression of tumor sphere formation at 1 uM by Tumor sphere assay; assay type: functional, cell-based
BT-549 [7] = assay: Effect on human BT-549 cells assessed as suppression of tumor sphere formation at 1 uM by Tumor sphere assay; assay type: functional, cell-based
MDA-MB-231 [8] = assay: Antiproliferative activity in human BRD4-knockdown MDA-MB-231 cells assessed as cell growth at 1 uM by CCK-8 assay; assay type: functional, cell-based
Procedure, shortened: (§1)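 Vector control or BRD4-knockdown cells, 3000/well, adhered overnight, then DMSO or osimertinib for 48 h; growth by CCK-8, normalized to DMSO-treated control. Triplicates, mean ± SD; one-way ANOVA, vehicle vs osimertinib in knockdown clones.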

BT-549 [9] = assay: Antiproliferative activity in human BRD4-knockdown BT-549 cells assessed as cell growth at 1 uM by CCK-8 assay; assay type: functional, cell-based; procedure, shortened: as §1
MDA-MB-231 [10] = assay: Antiproliferative activity in human MDA-MB-231 cells assessed as reduction in size of tumor sphere at 1 uM by Tumor sphere assay; assay type: functional, cell-based
BT-549 [11] = assay: Antiproliferative activity in human BT-549 cells assessed as reduction in size of tumor sphere at 1 uM by Tumor sphere assay; assay type: functional, cell-based
BT-549 [12] = assay: Inhibition of cell migration in human BT-549 cells at 1 uM by transwell invasion assay; assay type: functional, cell-based
MDA-MB-231 [13] = assay: Inhibition of cell migration in human MDA-MB-231 cells at 1 uM by transwell invasion assay; assay type: functional, cell-based
Procedure, shortened: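 Invasion assay: 1 × 10^5 cells seeded in Matrigel-coated upper Boyden chamber; lower chamber held serum-free medium with 100 nM LPA. After 24 or 48 h, invaded cells stained with crystal violet and counted.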

MDA-MB-231 [14] = assay: Induction of apoptosis in human MDA-MB-231 cells in the presence of osimertinib at 1 uM by flow cytometry analysis; assay type: functional, cell-based
Procedure, shortened: (§2)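 Cells given JQ1 and/or osimertinib, then stained with Annexin V-FITC plus propidium iodide (10 min, room temperature, dark; 1 × 10^6 cells/ml in binding buffer after two PBS washes) and analysed by flow cytometry; one-way ANOVA.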

BT-549 [15] = assay: Induction of apoptosis in human BT-549 cells in the presence of osimertinib at 1 uM by flow cytometry analysis; assay type: functional, cell-based; procedure, shortened: as §2
MDA-MB-231 [16] = assay: Induction of apoptosis in human MDA-MB-231 cells assessed as caspase-3 cleavage in the presence of osimertinib at 1 uM by Western blotting analysis; assay type: functional, cell-based
MDA-MB-231 [17] = assay: Antitumor activity against human MDA-MB-231 cells xenografted in BALB/c nude mouse model assessed as reduction of tumor size in the presence of osimertinib at 35 mg/kg/day, sc administered every 2 days for 30 days; assay type: functional, organism-based; conditions: time 30.0 day
Procedure, shortened: (§3)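 MDA-MB-231 xenografts used 1 × 10^6 cells injected subcutaneously into female BALB/c nude mice (4–6 weeks). Animals were split into four groups (n = 7) at ~100 mm3: vehicle, osimertinib 10 mg/kg, 35 mg/kg agent, or the combination, each given every 2 days. Volume was measured by calliper as length × width²/2; tumours were weighed at end.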

MDA-MB-231 [18] = assay: Antitumor activity against human MDA-MB-231 cells xenografted in BALB/c nude mouse model assessed as reduction of tumor weight in the presence of osimertinib at 35 mg/kg/day, sc administered every 2 days for 30 days; assay type: functional, organism-based; conditions: time 30.0 day; procedure, shortened: as §3
MDA-MB-231 [19] = assay: Antiproliferative activity in human MDA-MB-231 cells assessed as inhibited cell growth at 1 uM by CCK-8 assay; assay type: functional, cell-based
MDA-MB-231 [20] = assay: Antiproliferative activity in human MDA-MB-231 cells assessed as reduction in cell growth at 1 uM by CCK-8 assay; assay type: functional, cell-based
BT-549 [21] = assay: Antiproliferative activity in human BT-549 cells assessed as reduction in cell growth at 1 uM by CCK-8 assay; assay type: functional, cell-based
BT-474 = assay: Antiproliferative activity in human BT-474 cells assessed as cell growth at 1 uM by CCK-8 assay; assay type: functional, cell-based
Procedure, shortened: (§4)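 Cells grown in 10% FBS medium (DMEM for BT-474 and MDA-MB-231) and seeded at 3000 cells/well, adhering overnight. Exposed to 1 μM for 48 h, with DMSO as control. Growth read by CCK-8 as background-subtracted signal normalized to the DMSO control. Mean ± SD of triplicates.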

MDA-MB-231 [22] = assay: Antiproliferative activity in human MDA-MB-231 cells assessed as cell growth at 1 uM by CCK-8 assay; assay type: functional, cell-based; procedure, shortened: as §4
MDA-MB-231 [23] = assay: Antiproliferative activity in human MDA-MB-231 cells assessed as reduced cell growth co-treated with XMD8-92 at 1 uM by CCK-8 assay; assay type: functional, cell-based
Procedure, shortened: (§5)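 MDA-MB-231 (DMEM + 10% FBS) or BT549 (RPMI-1640 + 10% FBS) seeded at 3000 cells/well and left to adhere overnight. Treated 48 h with the kinase inhibitors alone, combined, or together with JQ1. Growth measured by CCK-8 and normalized to the DMSO-treated control after background subtraction. Triplicates, mean ± SD, one-way ANOVA against JQ1 alone.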

BT-549 [24] = assay: Antiproliferative activity in human BT-549 cells assessed as reduced cell growth co-treated with XMD8-92 at 1 uM by CCK-8 assay; assay type: functional, cell-based; procedure, shortened: as §5
MDA-MB-231 [25] = assay: Effect on human MDA-MB-231 cells assessed as RSK3 protein expression in the presence of XMD8-92 at 1 uM by Western blot analysis; assay type: functional, cell-based
MDA-MB-231 [26] = assay: Effect on human MDA-MB-231 cells assessed as EGFR protein expression at 1 uM by Western blot analysis; assay type: functional, cell-based
BT-549 [27] = assay: Antiproliferative activity in human BT-549 cells assessed as reduced cell growth co-treated with GDC-0994 at 1 uM by CCK-8 assay; assay type: functional, cell-based; procedure, shortened: as §5
MDA-MB-231 [28] = assay: Antiproliferative activity in human MDA-MB-231 cells assessed as reduced cell growth co-treated with GDC-0994 at 1 uM by CCK-8 assay; assay type: functional, cell-based; procedure, shortened: as §5
MDA-MB-231 [29] = assay: Effect on human MDA-MB-231 cells assessed as decrease in RSK3 protein expression in the presence of GDC-0994 at 1 uM by Western blot analysis; assay type: functional, cell-based

CCNC(=O)C[C@@H]1N=C(c2ccc(Cl)cc2)c2cc(OC)ccc2-n2c(C)nnc21
active: Activity (BT-549 [1]) | Activity (MDA-MB-231 [2]) | Activity (BT-549 [3]) | Activity (BT-549 [4]) | Activity (MDA-MB-231 [5])

C=CC(=O)Nc1cc(Nc2nccc(-c3cn(C)c4ccccc34)n2)c(OC)cc1N(C)CCN(C)C
active: Activity (MDA-MB-231 [6]) | Activity (BT-549 [7]) | Activity (MDA-MB-231 [8]) | Activity (BT-549 [9]) | Activity (BT-549 [1]) | Activity (MDA-MB-231 [10]) | Activity (BT-549 [11]) | inhibition (BT-549 [12]) | inhibition (MDA-MB-231 [13]) | Activity (MDA-MB-231 [14]) | Activity (BT-549 [15]) | Activity (MDA-MB-231 [16]) | Activity (MDA-MB-231 [17]) | Activity (MDA-MB-231 [18]) | Activity (MDA-MB-231 [19])

C[S+]([O-])c1ccc(-c2nc(-c3ccc(F)cc3)c(-c3ccncc3)[nH]2)cc1 (stereo not drawn)
active: Activity (MDA-MB-231 [20]) | Activity (BT-549 [21])

CN1CCN(c2ccc(-c3ccncc3-c3cc(F)c(O)c(F)c3)cc2)CC1
active: Activity (BT-474) | Activity (MDA-MB-231 [22])

Oc1c(F)cc(-c2cnccc2-c2ccc(N3CCOCC3)cc2)cc1F
active: Activity (BT-474) | Activity (MDA-MB-231 [22])

Cn1nccc1Nc1nccc(-c2ccn([C@H](CO)c3ccc(Cl)c(F)c3)c(=O)c2)n1
active: Activity (MDA-MB-231 [23]) | Activity (BT-549 [24]) | Activity (MDA-MB-231 [25]) | Activity (MDA-MB-231 [26])

CCOc1cc(N2CCC(O)CC2)ccc1Nc1ncc2c(n1)N(C)c1ccccc1C(=O)N2C
active: Activity (BT-549 [27]) | Activity (MDA-MB-231 [28]) | Activity (MDA-MB-231 [29])

COc1cc2c(cc1-c1c(C)noc1C)ncc1[nH]c(=O)n([C@H](C)c3ccccn3)c12
active: Activity (BT-549 [1]) | Activity (MDA-MB-231 [2]) | Activity (BT-549 [3]) | Activity (BT-549 [4]) | Activity (MDA-MB-231 [5])
